Data taken from the EternaBench riboswitch data.

Tested on: MS2 coat protein
Assay: apparent Kd, MS2 coat protein; higher = weaker binding; RNA-MaP array; FMN 200 µM where present
How it was run: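 Designs on Illumina sequencing-chip clusters, transcribed by stalled E. coli RNA polymerase, were exposed to SNAP-549-labelled MS2 coat protein in doubling steps from 0.7 or 1.5 nM up to 3 µM, without and then with constant ligand. The buffer held 100 mM Tris-HCl pH 7.5, 80 mM KCl, 4 mM MgCl2, BSA, DTT, yeast tRNA and Tween-20. Apparent Kd values are medians of filtered per-cluster binding-curve fits to green signal normalised to red-channel RNA signal and control-cluster median Fmax.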

[1] = designed as: OFF switch for flavin mononucleotide, no ligand
[2] = ligand present: flavin mononucleotide, designed as: OFF switch for flavin mononucleotide
[3] = designed as: ON switch for flavin mononucleotide, no ligand
[4] = ligand present: flavin mononucleotide, designed as: ON switch for flavin mononucleotide

UAUGGUAAAGUCAGGAUAUACGUACAUCAUUCUAGGUAGAAGGGACAUGAGGAUCACCCAUGUAUGGUAGUGUU
apparent Kd [1]: 62.2 nM | apparent Kd [2]: 67.6 nM

UAUGGUUAAGUCAGGAUAUACGUGCAGAUAUCUGAGUAGAAGGGACAUGAGGAUCACCCAUGUAUGGUAGUGUU
apparent Kd [1]: 79.9 nM | apparent Kd [2]: 132 nM

UAUGUAUCCUCGGGAUCCACAUGAGGAUCACCCAUGUAGACUCAGGAUAUCCAAUGCGUUGACAGGGAGAAGGGAGUUCGCAUG
apparent Kd [1]: 44.2 nM | apparent Kd [2]: 36.2 nM

UAUGUAUUCGUAGGAUAUCCGUCGAGACCGUGUGGAGAAGGACGAACAUGAGGAUCACCCAUGUAUCAUGGUGUAGACAAUUUU
apparent Kd [1]: 47.4 nM | apparent Kd [2]: 186 nM

UAUGUAUUCGUAGGAUAUCCGUUAAAACCGUGUGGAGAAGGACGAACAUGAGGAUCACCCAUGUAUCAUGGUGUAGACAAUUUU
apparent Kd [1]: 170 nM | apparent Kd [2]: 460 nM

UAUGUGAGAGGAUAUACUGAACCCAACCUAGAUUCUCACGAACAUGAGGAUCACCCAUGUAGAAGGCUCCGUGU
apparent Kd [1]: 124 nM | apparent Kd [2]: 394 nM

UAUUAAUAAUAAGGAUAUACGUCACUGCUUCGGCAGUGUGGUAAGAUCACAUGAGGAUCACCCAUGUAGAAGGAAUAUAAAAUU
apparent Kd [1]: 11.2 nM | apparent Kd [2]: 9.26 nM

UAUUAAUACGAAGGAUAUGGUUACAUGAGGAUCACCCAUGUAUGUAUAUUGAUCUAGUUUUUUAACCAGAAGGUCGUGAGUAAA
apparent Kd [1]: 30.6 nM | apparent Kd [2]: 48.6 nM

UAUUAAUACGAAGGAUAUGGUUACAUGAGGAUCACCCAUGUAUGUAUUUUGAUCUAAUAAUUUAACCAGAAGGUCGAAUAUAAA
apparent Kd [1]: 40.6 nM | apparent Kd [2]: 77.3 nM

UAUUAUAUGGAGAAGGACAUGAGGAUCACCCAUGUCGCCGGGCCCGGGAAACCGGGCCCGGCCAUGUAGGAUAUCCGUAUGGUA
apparent Kd [1]: 6 nM | apparent Kd [2]: 7.96 nM

UAUUGACAAGGAUAUUUGCGUAGUAACAUGAGGAUCACCCAUGUGAUACUAUGGAGCUCGAAAGAAGGUGUGCGAG
apparent Kd [1]: 20.5 nM | apparent Kd [2]: 22.8 nM

UAUUUUAACUAAGGAUAUCUAUAUUAUGUUGAAACAUGAGGAUCACCCAUGUUCAUGAUAUUAUAGGAGAAGGUAGAUGAAUAA
apparent Kd [3]: 6.59 nM | apparent Kd [4]: 5.44 nM

UCAACCAGCGCCAGUUGAACAUGAGGAUCACCCAUGUACUCCAGAAGGCCGCCCAAGAACGGAGUGGAGGAUAUGGAGGUUCUC
apparent Kd [3]: 28.5 nM | apparent Kd [4]: 18.4 nM

UCAAUCAUGUAAGGAUAUGCAGCCGAAACGGCUGCAGAAGGUACUAUAAUUACAUGAGGAUCACCCAUGUUAUAAAAUUUAUAU
apparent Kd [3]: 169 nM | apparent Kd [4]: 35.2 nM

UCAAUUCUGACAUCCUUAUUACAUGAGGAUCACCCAUGUUGUGAGGAUAUCCCAACCCACGGUCAGGAGAAGGCACAUAGAGGG
apparent Kd [1]: 5.5 nM | apparent Kd [2]: 5.9 nM

UCACGUCGCCAAGGAUAUACCCGAAGAUCCAUGGUAGAAGGUGGUGACAUGAGGAUCACCCAUGUCCGCGCGGACAAGUGUGCU
apparent Kd [1]: 66 nM | apparent Kd [2]: 14.7 nM

UCAGCGGUGCAAGGAUAUAACACAAUUGUCCUUAGUCGAGACGAGUGACAUGAGGAUCACCCAUGUUAGAAGGUGUCCUGCUGG
apparent Kd [1]: 72 nM | apparent Kd [2]: 326 nM

UCAUACAUGAGGAUCACCCAUGACAUGAGGAUCACCCAUGUGCAGGAUAUACGUGAUAUAAUAUAGUAGAAGGGCAGACCAAAA
apparent Kd [1]: 42.8 nM | apparent Kd [2]: 55.1 nM

UCAUACGUUGAGGAUAUGUCAGUUAGUAUAUUUACAGAAGGCGAUACAUGAGGAUCACCCAUGUUUAUGGGCAU
apparent Kd [1]: 219 nM | apparent Kd [2]: 298 nM

UCAUAUAUACAAGGAUAUCAAUGAUUUGUAGAUCCUACAUGAGGAUCACCCAUGUUUUUAUAUUUUGAGAAGGUGUAGUGUCUU
apparent Kd [3]: 178 nM | apparent Kd [4]: 352 nM

UCAUAUAUACAAGGAUAUCAAUUAUUUAUACAUCCUACAUGAGGAUCACCCAUGUUUUUAUAUUUUGAGAAGGUGUAAUGUCUU
apparent Kd [3]: 21.1 nM | apparent Kd [4]: 27.5 nM

UCAUGAUAUGUAGGAUAUCACAAUAAUUGAUUAAUAUAUGAAUAUAGAAUUUGAGAAGGACAUUUACAUGAGGAUCACCCAUGU
apparent Kd [1]: 14.8 nM | apparent Kd [2]: 12.3 nM

UCAUGCAUAGCGAUAUGAUCGAGAGAUCAUGUCGCUAAAUUUAGAAGGACAUGAGGAUCACCCAUGUAGGAUAUGGGAGCAUGU
apparent Kd [3]: 535 nM | apparent Kd [4]: 63.2 nM

UCCAAAUCGUAGAAGGGUGACAUGAGGAUCACCCAUGUGCAGCGGCCGUGAACGGCCACGCUGCCACAGGAUAUACGAUGGAGU
apparent Kd [3]: 48.4 nM | apparent Kd [4]: 74 nM

UCCACUGCUGAGAAGGGAUACGUCUGGGUCGCAUCAGGAUAUCGAUACAGUGCAGCAUGAGGACAUGAGGAUCACCCAUGUGUG
apparent Kd [3]: 102 nM | apparent Kd [4]: 49.6 nM

UCCACUGCUGAGAAGGGAUACGUGUGGUUCGAAUCAGGAUAUCGAUACAGUGCAGCAUGAGGACAUGAGGAUCACCCAUGUAUU
apparent Kd [3]: 19.1 nM | apparent Kd [4]: 14.2 nM

UCCGUGGCAUCUCGCGCAUGUCCACAUGAGGAUCACCCAUGUCAGGAUAUACGGAAUGUCGUUCCGUAGAAGGGACAAGGGCUG
apparent Kd [1]: 178 nM | apparent Kd [2]: 69.7 nM

UCCUACAUGGGAGGAUAUGGGAUGAUAACAUGAGGAUCACCCAUGUUAAAGAUGCCGAGAGGCAACUAGAAGGCCCAUGUAGGU
apparent Kd [3]: 434 nM | apparent Kd [4]: 70.3 nM

UCCUCGUAGUAGAAGGGCGGCCGAAAUCUGCACGCAGGAUAUACAUGAGGAUCACCCAUGUACUGAGCUGAAGAGCACUUGGAA
apparent Kd [1]: 11.5 nM | apparent Kd [2]: 29.5 nM

UCCUGAUCGAGAGGUAGGAGUGGUAGAAGGCGACCGGUGCCAGAUGACAUGAGGAUCACCCAUGUCGAGGAUAUACCACAGAAU
apparent Kd [1]: 7.03 nM | apparent Kd [2]: 12.3 nM

UCCUUGUCCUGAGGAUAUCCGCGGUUCCCAAAAGGAGAAGGCAGGACAUGAGGAUCACCCAUGUACCGAGAAAACGUGCAGAGU
apparent Kd [1]: 12.7 nM | apparent Kd [2]: 105 nM

UCGAACGGAAACAAAGUAAAUAGACAUGAGGAUCACCCAUGUAAGGAUAUGCCUACUAAAAGUAGGCAGAAGGUACGCGUUCGA
apparent Kd [1]: 16.5 nM | apparent Kd [2]: 20.7 nM

UCGAAGAAGCAAGGAUAUCAAUAUUAGCAAAAUAUGACAUGAGGAUCACCCAUGUAAAUAUGGAGUGAGAAGGUGCAAUAAUUU
apparent Kd [3]: 274 nM | apparent Kd [4]: 149 nM

UCGACCAGCGCCAGUCGAACAUGAGGAUCACCCAUGUACUCCAGAAGGCCGCCCAAGUACGGAGUGGAGGAUAUGGAAGUUCUC
apparent Kd [3]: 47.3 nM | apparent Kd [4]: 26.3 nM

UCGAUCGUAUGAGGAUAUGGUACACAAAGUGUACCAGAAGGCAUGUCAAUAGACAUGAGGAUCACCCAUGUAUUAUCGAUCGAA
apparent Kd [3]: 361 nM | apparent Kd [4]: 51.7 nM

UCGAUGCGAGGAUAUACUAAGGCAACUACUGCAGCUCAAAAACAUGAGGAUCACCCAUGUAGAAGGCGCAUAUA
apparent Kd [1]: 16 nM | apparent Kd [2]: 15.4 nM

UCGCCAGGUACAGGAUAUGUGGAUCGGUCAAGUAACUCGCCGAACAUGAGGAUCACCCAUGUAUCACAGAAGGGUGCCUCAAAG
apparent Kd [3]: 223 nM | apparent Kd [4]: 10.8 nM

UCGCGGGUGCAGAAGGGAUAGGCCUAUUUUCGUGGUGUCCAAACUUAACAUGAGGAUCACCCAUGUCAGGAUAUGCCCACGCGA
apparent Kd [1]: 29.5 nM | apparent Kd [2]: 52.7 nM

UCGCUGCGAGGAUAUACAUGAGGAUCACCCAUGUGCGGGUCCGGGUCUUUGUCCAUUAGUAGAAGGCGCAGUGA
apparent Kd [1]: 305 nM | apparent Kd [2]: 82.7 nM

UCGCUGCGAGGAUAUACGUGCGCGCGCGCGCGCGCGCGCGUACAUGAGGAUCACCCAUGUAGAAGGCGCUCUGC
apparent Kd [1]: 39.7 nM | apparent Kd [2]: 36.6 nM

UCGCUGCGAGGAUAUACGUGCGCGCGCUCGCGUGCGCGCGUACAUGAGGAUCACCCAUGUAGAAGGCGCGCUGC
apparent Kd [1]: 17.1 nM | apparent Kd [2]: 18.3 nM

UCGGCGCGAGGAUAUACGUUUGCUUUUUUGUGUCGUUGCGUACAUGAGGAUCACCCAUGUAGAAGGCGCGCCGC
apparent Kd [1]: 17.5 nM | apparent Kd [2]: 83.6 nM

UCGGCGCGAGGAUAUGCGGUUGCUUGGUAGGGUCGGAGCGUACAUGAGGAUCACCCAUGUAGAAGGCGCGCCGC
apparent Kd [1]: 18.8 nM | apparent Kd [2]: 25 nM

UCGGCGCGAGGAUAUGCGGUUGCUUGGUAGGGUCGUGGCGUACAUGAGGAUCACCCAUGUAGAAGGCGCGCCGC
apparent Kd [1]: 19.6 nM | apparent Kd [2]: 25.9 nM

UCUACAUAAAUUCAUCAAUACAGAAAGGAUAUGAAAUACAUGAGGAUCACCCAUGUUCAUGGGAAUUAGAAGGUUCAAUUAGCU
apparent Kd [1]: 220 nM | apparent Kd [2]: 137 nM

UCUACGCGAAUCAAGAUGGAUAGAACAUGAGGAUCACCCAUGUAGGAUAUGCUACACAAAGUGUAGCAGAAGGACAAGCGUAGA
apparent Kd [1]: 25.1 nM | apparent Kd [2]: 35.7 nM

UCUAUAAGAAAAUAGACGAAGUGGCCAGAAGGUGAAUGCCACAUGAGGAUCACCCAUGUUUCGAUCAAGGAUAUGGUUUCUCAC
apparent Kd [3]: 383 nM | apparent Kd [4]: 99.1 nM

UCUCUGCGAGGAUAUACGUUUGCGCGCUUUCGUUUGCGCGUACAUGAGGAUCACCCAUGUAGAAGGCGCGUUUC
apparent Kd [1]: 13.2 nM | apparent Kd [2]: 14.1 nM

UCUGAGGUCACAGGAUAUCAUACGUCGGCACGUUGAGAAGGGUGACCGAGCUACAUGAGGAUCACCCAUGUGCUGUCGUAACAA
apparent Kd [3]: 85.4 nM | apparent Kd [4]: 164 nM

UCUGCCGCCGUGAGGAUAUGCCCAAAAAAACGCGGGCAGAAGGCACAUGAGGAUCACCCAUGUCCCGCGGUUUU
apparent Kd [1]: 19.5 nM | apparent Kd [2]: 34.1 nM

UCUGGUCAAGGAUAUGCGUAAUGUGUUACGGCACGAGGUCUACAUGAGGAUCACCCAUGUAGAAGGUGAUCAGA
apparent Kd [1]: 18 nM | apparent Kd [2]: 17.9 nM

UCUGUUCAAGGAUAUGCGUAAUGUGUUACGGCACGAGGUCUACAUGAGGAUCACCCAUGUAGAAGGUGAUCAGA
apparent Kd [1]: 21.5 nM | apparent Kd [2]: 22.2 nM

UCUUAAUUGAUCCUAUUUACCAACAUGAGGAUCACCCAUGUGCAGGAUAUGCUAAAGAUAGAUAAGCAGAAGGGCAUUUACCGC
apparent Kd [1]: 213 nM | apparent Kd [2]: 484 nM

UCUUACUGAGGAUAUACUUAGAUUUACAUGAGGAUCACCCAUGUUCCUCUAUGUAUAUAUGUAGAAGGCAGAAGUU
apparent Kd [1]: 25.4 nM | apparent Kd [2]: 158 nM

UGAAAUCAUGUAGGAUAUGCAUGGCGAAGCUACGCAGAAGGACAUGAGGAUCACCCAUGUUCUAGCUACCGGAUACGGUGGCAA
apparent Kd [1]: 23.1 nM | apparent Kd [2]: 116 nM
